Source: ChEMBL document CHEMBL4028906, “Allosteric Inhibitors of SHP2 with Therapeutic Potential for Cancer Treatment” (J Med Chem, 2017)
Active and inactive are the calls of the source. The rule behind the calls is not given here.

Assays:
Homo sapiens [1] = organism: Homo sapiens; test: Selectivity ratio of IC50 for TC-PTP (unknown origin) expressed in Escherichia coli BL21(DE3) to IC50 for SHP2 E76A mutant (unknown origin) expressed in Escherichia coli BL21(DE3)
Outline: (§1)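 Ratio of IC50 values from one DIFMUP fluorescence assay (Ex/Em 358/455), room temperature, 0.1 M sodium acetate pH 5.0. His-tagged SHP2 E76A (1.5 nM) or counter-phosphatase purified from E. coli, preincubated 20 min with compound (eight 3-fold dilutions), then DIFMUP added for 20 min. DIFMUP was at Km for each counter-phosphatase. Duplicates; IC50 from at least three independent experiments.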

KYSE-520 cell line = test: Antiproliferative activity against human KYSE520 cells at 3 to 6 uM after 2 days by CellTiter-Glo assay; assay type: functional, cell-based
Outline: (§2)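 3000 cells/well in 96-well plates, grown overnight, then inhibitor at indicated concentrations for 2 days (48 h). Viability by CellTiter-Glo; mean±s.d., n=3.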

[2] = molecular target: T1, Tyrosine-protein phosphatase non-receptor type 11 (Homo sapiens) (UniProt Q06124); test: Allosteric inhibition of SHP2 in human NCI-H661 cells assessed as downregulation of ERK1/2 activation at 10 uM after 60 mins by Western blot analysis; assay type: cell-based
T1 sequence (whole entry): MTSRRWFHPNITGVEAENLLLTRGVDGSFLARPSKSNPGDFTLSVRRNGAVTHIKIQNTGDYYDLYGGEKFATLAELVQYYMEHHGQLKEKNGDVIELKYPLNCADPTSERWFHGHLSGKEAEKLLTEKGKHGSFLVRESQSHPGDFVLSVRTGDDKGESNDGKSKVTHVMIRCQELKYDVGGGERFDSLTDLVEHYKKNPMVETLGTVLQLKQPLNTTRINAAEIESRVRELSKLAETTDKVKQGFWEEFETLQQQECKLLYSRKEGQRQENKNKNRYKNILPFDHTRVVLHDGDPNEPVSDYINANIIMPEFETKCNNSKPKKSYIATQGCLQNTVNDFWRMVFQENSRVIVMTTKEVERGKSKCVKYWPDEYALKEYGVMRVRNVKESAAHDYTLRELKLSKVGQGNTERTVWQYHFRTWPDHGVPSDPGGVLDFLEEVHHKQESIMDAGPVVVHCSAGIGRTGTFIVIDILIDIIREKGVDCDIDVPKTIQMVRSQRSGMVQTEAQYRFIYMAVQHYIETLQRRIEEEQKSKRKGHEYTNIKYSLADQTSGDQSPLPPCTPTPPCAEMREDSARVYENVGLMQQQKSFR
Outline: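 NCI-H661 cells given 10 µM inhibitor over a time course. Lysates immunoblotted for p-ERK1/2, ERK1/2, p-AKT and AKT. Repeated at least three times.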

NCI-H1975 = test: Antiproliferative activity against human NCI-H1975 cells assessed as reduction in colony formation at 2.5 to 10 uM after 2 weeks by soft agar assay; assay type: functional, cell-based
Outline: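 NCI-H1975 cells at 10,000/well in 0.4% agarose over a 1% low-melt agarose base layer (6-well). Inhibitor at varying concentrations, replenished twice weekly. After 2 weeks, colonies stained with iodonitrotetrazolium chloride and counted; mean±s.d., n=3.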

[3] = molecular target: T1, Tyrosine-protein phosphatase non-receptor type 11 (Homo sapiens); test: Allosteric inhibition of SHP2 in human SF268 cells assessed as downregulation of YAP-mediated CTGF gene expression ay 10 to 20 uM after 2 hrs by qRT-PCR analysis; assay type: cell-based
Outline: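 SF268 cells exposed to DMSO, 10 μM or 20 μM inhibitor for 2 h. RNA extracted, reverse-transcribed, and CTGF, CYR61, ANKRD1 and YAP mRNA quantified by qPCR; mean±s.d., n=3.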

[4] = Half life in nu/nu mouse at 10 mg/kg, po measured up to 24 hrs postdose by LC/MS/MS analysis; assay type: ADME, organism-based; conditions: in vivo
Outline: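 Female nu/nu nude mice dosed IV via tail vein at 5 mg/kg or orally at 10 mg/kg. Blood sampled at 0.083, 0.25, 0.5, 1, 2, 4, 8 and 24 h post-dose (orbital sinus, terminal cardiac puncture; EDTA-2K). Plasma separated at 4 °C, precipitated with acetonitrile containing internal standard, quantified by LC/MS/MS.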

[5] = Inhibition of SHP2 N58S mutant (unknown origin); set-up: species or system Homo sapiens
Homo sapiens [6] = organism: Homo sapiens; test: Selectivity ratio of IC50 for LMW-PTP (unknown origin) expressed in Escherichia coli BL21(DE3) to IC50 for SHP2 E76A mutant (unknown origin) expressed in Escherichia coli BL21(DE3); outline: as §1
NCI-H1838 = test: Antiproliferative activity against human NCI-H1838 cells at 3 to 6 uM after 2 days by CellTiter-Glo assay; assay type: functional, cell-based; outline: as §2
[7] = molecular target: T1, Tyrosine-protein phosphatase non-receptor type 11 (Homo sapiens); test: Allosteric inhibition of SHP2 in human A549 cells harboring KRAS mutant assessed as upregulation of YAP Y357 phosphorylation at 5 and 10 uM after 2 hrs by Western blot analysis; assay type: cell-based
[8] = molecular target: Dual specificity protein phosphatase 3 (Homo sapiens, UniProt P51452); test: Inhibition of VHR (unknown origin) expressed in Escherichia coli BL21(DE3) using DIFMUP as substrate preincubated for 20 mins followed by substrate addition measured after 20 mins by phosphatase assay
Chain of Dual specificity protein phosphatase 3 (P51452 whole entry): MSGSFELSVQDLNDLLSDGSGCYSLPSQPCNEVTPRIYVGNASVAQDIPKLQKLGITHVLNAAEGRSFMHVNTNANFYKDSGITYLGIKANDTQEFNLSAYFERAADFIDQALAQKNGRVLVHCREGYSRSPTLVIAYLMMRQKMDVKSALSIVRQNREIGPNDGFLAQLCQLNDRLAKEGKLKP
Outline: (§3)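 Phosphatases purified from E. coli and run as for SHP2 E76A: 20 min room-temperature preincubation with compound in 0.1 M sodium acetate pH 5.0, then DIFMUP at each enzyme's Km, 20 min, fluorescence 358/455 nm. Eight 3-fold dilutions in duplicate; IC50 from at least three independent experiments.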

[9] = molecular target: T1, Tyrosine-protein phosphatase non-receptor type 11 (Homo sapiens); test: Allosteric inhibition of SHP2 PTP domain (unknown origin) expressed in Escherichia coli BL21(DE3) using DIFMUP as substrate preincubated for 20 mins followed by substrate addition measured after 20 mins by phosphatase assay
Outline: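 His-tagged SHP2 constructs expressed in E. coli BL21(DE3) (0.5 mM IPTG, 5 h, 30 °C) and Ni-column purified. 1.5 nM enzyme preincubated 20 min at room temperature with compound in 0.1 M sodium acetate pH 5.0. DIFMUP then added, 20 min further, fluorescence at 358/455 nm. Eight 3-fold dilutions, duplicate wells, IC50 from at least three independent experiments.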

[10] = molecular target: T1, Tyrosine-protein phosphatase non-receptor type 11 (Homo sapiens); test: Allosteric inhibition of SHP2 in human A549 cells harboring KRAS mutant assessed downregulation on ERK1/2 phosphorylation at 5 and 10 uM after 2 hrs by Western blot analysis; assay type: cell-based
THP-1 = test: Antiproliferative activity against human THP1 cells at 3 to 6 uM after 2 days by CellTiter-Glo assay; assay type: functional, cell-based; outline: as §2
[11] = molecular target: T1, Tyrosine-protein phosphatase non-receptor type 11 (Homo sapiens); test: Allosteric inhibition of SHP2 in human NCI-H661 cells assessed as downregulation of phosphorylated AKT levels at 2.5 to 20 uM after 2 hrs by Western blot analysis; assay type: cell-based
Outline: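 NCI-H661 cells in 6-well plates exposed to inhibitor 2 h at 37 °C. RIPA lysates separated by SDS-PAGE, transferred to PVDF, milk-blocked, probed overnight at 4 °C for pERK1/2, ERK1/2, pAKT and AKT. Repeated at least three times.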

[12] = molecular target: M-phase inducer phosphatase 1 (Homo sapiens, UniProt P30304); test: Inhibition of CDC25A (unknown origin) expressed in Escherichia coli BL21(DE3) using DIFMUP as substrate preincubated for 20 mins followed by substrate addition measured after 20 mins by phosphatase assay; outline: as §3
Chain of M-phase inducer phosphatase 1 (P30304 whole entry): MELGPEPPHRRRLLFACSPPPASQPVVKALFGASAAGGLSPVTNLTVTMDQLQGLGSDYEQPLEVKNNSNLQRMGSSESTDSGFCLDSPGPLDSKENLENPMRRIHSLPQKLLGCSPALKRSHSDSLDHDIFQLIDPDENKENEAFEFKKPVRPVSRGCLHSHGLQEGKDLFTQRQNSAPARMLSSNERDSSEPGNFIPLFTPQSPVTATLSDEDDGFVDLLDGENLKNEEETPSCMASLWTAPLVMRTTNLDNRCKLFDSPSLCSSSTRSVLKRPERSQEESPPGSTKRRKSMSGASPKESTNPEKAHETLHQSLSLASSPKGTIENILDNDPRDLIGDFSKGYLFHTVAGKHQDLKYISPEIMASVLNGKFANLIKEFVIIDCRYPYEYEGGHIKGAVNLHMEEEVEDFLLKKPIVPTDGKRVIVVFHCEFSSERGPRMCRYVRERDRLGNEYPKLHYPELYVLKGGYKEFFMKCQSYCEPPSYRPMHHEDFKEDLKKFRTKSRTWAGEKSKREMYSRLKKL

CC1(N)CCN(c2nc(-c3ccc4cc(Br)ccc4c3)cs2)CC1
Ratio IC50 (Homo sapiens [1]): > 30 | Activity (KYSE-520 cell line): Active | inhibition [2]: Active | Activity (NCI-H1975): Active | inhibition [3]: Active | half-life [4]: 13.3 h | IC50 [5]: 1.2 µM | Ratio IC50 (Homo sapiens [6]): > 30 | Activity (NCI-H1838): Active | inhibition [7]: Active | IC50 [8]: > 100 µM | inhibition [9]: inactive | inhibition [10]: inactive | Activity (THP-1): Active | inhibition [11]: Active | IC50 [12]: 27.5 µM
